Among all 2,900 compounds or so, about 1,900 (66%) were called active.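 How the source made its calls: active means mean inhibition across replicates above the hit cutoff set in the primary screen (cut at about 8.5% in these data); inactive means the rest.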 So high a share suggests a set chosen from earlier hits. A selection follows.

Disintegrin and metalloproteinase domain-containing protein 17 (Homo sapiens), sequence (P78536 215-824 limits assumed): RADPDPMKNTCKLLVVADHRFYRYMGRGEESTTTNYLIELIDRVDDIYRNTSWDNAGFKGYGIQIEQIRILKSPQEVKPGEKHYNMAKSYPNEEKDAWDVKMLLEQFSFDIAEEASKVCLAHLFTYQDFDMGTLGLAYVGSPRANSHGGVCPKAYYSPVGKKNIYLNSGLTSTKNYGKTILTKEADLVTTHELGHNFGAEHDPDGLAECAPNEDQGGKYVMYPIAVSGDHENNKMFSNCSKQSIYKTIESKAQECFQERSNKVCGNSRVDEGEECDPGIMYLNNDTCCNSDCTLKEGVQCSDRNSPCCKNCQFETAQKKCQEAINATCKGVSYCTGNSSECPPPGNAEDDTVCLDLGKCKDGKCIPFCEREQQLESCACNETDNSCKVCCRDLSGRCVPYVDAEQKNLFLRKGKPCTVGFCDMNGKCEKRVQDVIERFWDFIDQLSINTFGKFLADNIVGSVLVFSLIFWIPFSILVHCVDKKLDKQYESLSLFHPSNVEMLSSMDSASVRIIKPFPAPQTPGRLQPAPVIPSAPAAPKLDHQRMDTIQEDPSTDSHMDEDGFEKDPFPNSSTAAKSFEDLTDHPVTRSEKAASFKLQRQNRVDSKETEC

The test addresses Disintegrin and metalloproteinase domain-containing protein 17 (Homo sapiens) (UniProt P78536). The test is described as follows: inhibition of human ADAM17 protease activity – biochemical, QFRET peptide cleavage, confirmation (AID 743257).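 Further: 0% = DMSO wells and 100% = marimastat wells.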 The settings on record: recombinant ADAM17, EDANS/DABCYL QFRET peptide cleavage; at 6.95 µM; stronger effect = higher value. Put shortly: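 Test system: human ADAM17 enzyme, FRET peptide cleavage; medium: 50 mM HEPES buffer, pH 7.5, with 0.01% Brij; incubation: 30 min preincubation plus 3 h reaction at 25 °C; measured by: fluorescence at ex 359 nm, em 460 nm; control set: DMSO and 1 µM marimastat control wells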
What is called inhibition is the drop in the measured response relative to a control, in per cent. For the molecule `COc1ccc(Cn2cc(CN3CCS(=O)(=O)N(Cc4ccc(-c5cccc(Cl)c5)cc4)C(C)C3=O)nn2)cc1` (centres undefined), the inhibition is 11.2% (active).

Regarding `CC(=O)Nc1ccc(S(=O)(=O)N2CCN(CCCOc3cc(C)ccc3C)CC2)cc1`, the inhibition was 9.43% (active).

On to `O=C(COc1ccc(Cl)cc1)N1CCN(c2cccc(C(F)(F)F)c2)CC1`, for which the inhibition was 9.24% (active).

For the molecule `COc1ccc(S(=O)(=O)Nc2ccc(O)c(Sc3nc4ccccc4s3)c2)cc1`, the inhibition is 10.7% (active).

Take `Cc1onc(C(=O)NN)c1-c1csc(COc2ccccc2)n1`: the inhibition was 3.32% (inactive).

`O=C1[C@H]2[C@@H](c3ccc(C(F)(F)F)cc3)N[C@]3(CCCN(Cc4ccc(Br)cc4)C3=O)[C@H]2C(=O)N1Cc1ccccc1`: the inhibition was 19.6% (active).

`COc1cc(C2CC(=O)N3CN(Cc4ccccc4)CSC3=C2C#N)ccc1OCc1ccccc1` (centres undefined): the inhibition is 15.8% (active).

With `COC(=O)N(C)C[C@@H]1OCc2cnnn2CCCC(=O)N([C@@H](C)CO)C[C@@H]1C`, the inhibition is 0.27% (inactive).

For `O=C1/C(=C\c2ccsc2)NC(=S)N1c1ccccc1`, the inhibition is 8.92% (active).

As for `O=C(COC(=O)c1ccccc1)Nc1ccccc1Sc1ccccc1`, the inhibition is 10.7% (active).

For `COc1cccc(CNc2nc(C(F)(F)F)nc3ccccc23)c1`, the inhibition was 7.14% (inactive).

With `Cn1c(=O)c2c(nc(N/N=C/c3cccs3)n2Cc2ccc(Br)cc2)n(C)c1=O`, the inhibition was -12% (inactive).

Turning to `O=C(CC1SC(=Nc2ccccc2)N(Cc2ccccn2)C1=O)Nc1cccc(Cl)c1` (centres undefined), the inhibition was 18.4% (active).

For `Cn1nc(C(F)(F)F)c2cc(NC(=O)OCC(C)(C)C)sc21`, the inhibition is 10.8% (active).

As to `CC1(C)C=Cc2c(ccc3c2OC[C@@H](c2ccc(O)cc2O)C3)O1`, the inhibition is 12.3% (active).

Take `COCCNC(=O)C(c1ccc(C)o1)N(Cc1ccccc1)C(=O)Cn1nnc2ccccc21` (centres undefined): the inhibition was 1.74% (inactive).

Consider `C=CCOc1ccccc1/C=N/NC(=O)Cc1ccccc1`, for which the inhibition is 2.48% (inactive).

Consider `COc1ccc(Cl)cc1NC(=O)COC(=O)C(CC(C)C)N1C(=O)C2CC=CCC2C1=O` (centres undefined), for which the inhibition is 9.46% (active).

Consider `Cc1ccc(OCc2nnc(SC/C=C/c3ccccc3)n2Cc2ccco2)cc1`, for which the inhibition is 12.5% (active).

Take `CCOC(=O)c1cccc(NC(=O)CN(C)S(=O)(=O)c2ccc(-c3cocn3)s2)c1`: the inhibition is 6.09% (inactive).

Consider `COc1ccc([C@@H]2[C@@H]3C(=O)N(C(C)(C)C)C(=O)[C@@H]3[C@]3(Cc4ccccc4)C(=O)N(c4cccc(Br)c4)C(=O)N23)cc1`, for which the inhibition was 14.3% (active).

As to `CCCn1nc(C(=O)NNC(=O)CSCC(=O)Nc2cc(C)on2)c2ccccc2c1=O`, the inhibition is 0.67% (inactive).

With `Cc1ccc(Cn2nnc3c(=O)[nH]c(C4CCN(S(=O)(=O)/C=C/c5ccccc5)CC4)nc32)cc1`, the inhibition is 20.1% (active).

Consider `O=C(COC(=O)CCCSc1nc2ccccc2[nH]1)Nc1ccc(Oc2ccccc2)cc1`, for which the inhibition is 21.9% (active).

Turning to `COc1ccc(S(=O)(=O)N2CCCCC2)cc1Br`, the inhibition was 10.9% (active).

Take `COc1ccc(S(=O)(=O)N2CCN(C(C)C(=O)Nc3ccc(C(C)C)cc3)CC2)cc1` (centres undefined): the inhibition was 10.8% (active).

Take `COc1ccc(CC(=O)c2ccc(O)cc2O)cc1OC`: the inhibition was 1.45% (inactive).

In the case of `CC(C)(C)c1ccc(S(=O)(=O)NCC2CCN(C(=O)C(=O)c3cc4ccccc4o3)CC2)cc1`, the inhibition was 15.1% (active).

For `O=C(OCc1ccc(-c2ccccc2)cc1)c1cccc(O)c1`, the inhibition was 15.7% (active).

On to `Cc1ccc(-c2n[nH]c(=S)n2/N=C/c2cc3c(cc2[N+](=O)[O-])OCO3)cc1`, for which the inhibition was 4.12% (inactive).

For `Cc1ccc(-c2nnc(SCC(=O)Nc3ccc(Oc4ccccc4)cc3)n2Cc2ccco2)cc1`, the inhibition is 18.5% (active).

With `COc1ccc(C(=O)Nc2ccc(C3(C#N)CCCC3)cc2)cc1OC`, the inhibition was -0.86% (inactive).

As to `Cc1nnc(SCC(=O)Nn2cnnc2)s1`, the inhibition was 1% (inactive).

As to `CC(C)(C)N1C(=O)[C@H]2[C@@H](c3ccc(Br)cc3)N3C(=O)N(c4cccc(Cl)c4)C(=O)[C@@]3(C)[C@H]2C1=O`, the inhibition is 12.8% (active).

Consider `Cc1ccc(OCCOCCOc2ccc(Br)cc2/C=N\NC(=O)c2ccncc2)cc1`, for which the inhibition is 16.2% (active).

Turning to `O=C(Cc1ncc(C(F)(F)F)cc1Cl)Nc1cccc(Br)c1`, the inhibition is 5.32% (inactive).

With `COc1ccc(CN(C)C(=O)CC(c2ccccc2)c2ccccc2)cc1`, the inhibition was 5.73% (inactive).

As to `Cc1ccc(C(=O)Nc2ccc(C)c(S(=O)(=O)N(C)C)c2)s1`, the inhibition was 10.8% (active).

On to `O=C(CSc1nc(Nc2ccccc2)nc(N2CCOCC2)n1)Nc1cc(Cl)ccc1O`, for which the inhibition was 18.7% (active).

Take `CC[C@@]12C(=O)N(c3ccccc3)C(=O)N1[C@H](c1ccc(Br)cc1)[C@@H]1C(=O)N(C(C)(C)C)C(=O)[C@@H]12`: the inhibition is 2.65% (inactive).

In the case of `O=C(Nn1c(SCc2ccc([N+](=O)[O-])cc2)nc2ccccc2c1=O)c1ccc(F)cc1`, the inhibition was 16.4% (active).

Consider `C=C(C)COc1ccc(-c2n[nH]c(C)c2-c2ccccc2)c(O)c1`, for which the inhibition is 20.8% (active).

On to `CCOc1ccc(OCC)c(-c2c(=O)n(OCc3ccc(Cl)cc3)c3ccccc3[n+]2[O-])c1`, for which the inhibition is 2.59% (inactive).

Consider `COc1ccc(C(CNC(=O)c2cc(S(=O)(=O)Nc3cccc(C)c3)ccc2C)N2CCCC2)cc1` (centres undefined), for which the inhibition was 2.1% (inactive).

In the case of `CCN1C(=O)C(CC(=O)Nc2cc(C)ccc2C)SC1=Nc1ccc(S(N)(=O)=O)cc1` (centres undefined), the inhibition is 7.07% (inactive).

On to `C=CCC[C@@H](Cc1ccc(F)cc1)C(=O)O[C@H](CNC(=O)[C@H](CC=C)CC(=O)N(CCO)Cc1ccccc1)c1ccccc1`, for which the inhibition was 21.7% (active).

Consider `CS(=O)(=O)Nc1cccc(C2=NN(S(=O)(=O)c3ccccc3)C(c3cccs3)C2)c1` (centres undefined), for which the inhibition is 6.85% (inactive).

For `Cc1ccc(S(=O)(=O)NCCSc2ccccc2)cc1[N+](=O)[O-]`, the inhibition is 7.81% (inactive).

`CCOC(=O)c1c(Cc2ccc(Cl)cc2)c[nH]c1C`: the inhibition is 9.85% (active).

For `Cc1ccc(C)c(NC(=S)NNC(=S)Nc2ccc(C(C)C)cc2)c1`, the inhibition is 17.9% (active).

Regarding `CC(=O)Nc1ccc(S(=O)(=O)Oc2ccc(Br)cc2C(=S)N2CCOCC2)cc1`, the inhibition is 9.82% (active).

As for `S=C(NCc1ccc(Cl)cc1)NC12CC3CC(CC(C3)C1)C2`, the inhibition is 11.1% (active).

In the case of `Cn1nc(C(F)(F)F)c(C(=O)Nc2cccc(C(F)(F)F)c2)c1SCc1ccc(Cl)cc1`, the inhibition is 19.4% (active).

Take `O=C(Nc1ccc(C(=O)NCc2ccccc2Cl)cc1)C1=CSCCO1`: the inhibition is 4.43% (inactive).

`O=C(NCc1ccccc1)C1=C[C@@H](c2ccc(C(F)(F)F)cc2)C[C@@H](OCc2ccc(CO)cc2)O1`: the inhibition was 21.4% (active).

Take `COc1ccccc1C(=O)NCC(=O)OCC(=O)NNC(=O)c1ccc(Br)cc1`: the inhibition is 3.39% (inactive).

Turning to `C=CC[C@H](CC(=O)N(CCO)Cc1ccccc1)C(=O)N[C@@H](COC(=O)[C@@H](CC=C)Cc1ccc(F)cc1)Cc1ccccc1`, the inhibition was 14.8% (active).

Take `COc1cc(/C=N/n2c(C)n[nH]c2=S)ccc1OCc1ccccc1`: the inhibition is 0.43% (inactive).

For the molecule `O=C(CN1CCN(c2nc(-c3ccccc3)cs2)CC1)NCc1ccc2c(c1)OCO2`, the inhibition is 12.5% (active).

On to `COc1ccc(CC(N)c2csc(NC(=O)NC(c3ccccc3)c3ccccc3)n2)cc1` (centres undefined), for which the inhibition was 3.55% (inactive).

Turning to `FC(F)(F)Oc1ccccc1C(c1nnnn1C1CCCCC1)N1CCN(C/C=C/c2ccccc2)CC1` (centres undefined), the inhibition was 10.2% (active).

`CCCCCC(=O)N1C[C@H](O)[C@@H](n2cc(COC(=O)c3ccccc3)nn2)C[C@@H]1c1ccc(C)cc1`: the inhibition was 13.5% (active).

As for `Cc1sc2nc(SCC(=O)c3ccc(O)c(O)c3)n(Cc3ccco3)c(=O)c2c1C`, the inhibition is 12.6% (active).

`C#CCN(C[C@H]1[C@H](OC(=O)NC2CCCC2)[C@H](OC(=O)NC2CCCC2)C[C@H]2C(=O)N(c3ccccc3)C(=O)[C@@H]12)S(=O)(=O)c1ccc(C)cc1`: the inhibition is 8.59% (inactive).

Take `CCOc1ccc(Nc2nc(Cc3nnc(SCC(=O)c4ccc(C)cc4)o3)cs2)cc1`: the inhibition is 8.23% (inactive).

Turning to `Cc1cc(C)cc(NS(=O)(=O)c2ccc(Oc3ncc(C(F)(F)F)cc3Cl)cc2)c1`, the inhibition is 20.1% (active).

Consider `CCOc1ccccc1C1CC(c2cccc(NS(C)(=O)=O)c2)=NN1C(=O)c1ccccc1` (centres undefined), for which the inhibition is 3.69% (inactive).

As to `O=C(c1ccccc1)N1CCN(c2ccc([N+](=O)[O-])c(NCc3ccco3)c2)CC1`, the inhibition was 9.37% (active).

On to `COc1ccc(C(=O)C2CCCN(S(=O)(=O)c3cccc(C)c3)C2)c(C)c1` (centres undefined), for which the inhibition is 6.46% (inactive).

With `O=C(CSc1nc(-c2ccccc2)cs1)Nc1cccc([N+](=O)[O-])c1`, the inhibition was 14.6% (active).

Turning to `COc1ccc(-c2ccc(CN3C(CC(C)C)C(=O)N(Cc4cn(CC5CCCCC5)nn4)CCS3(=O)=O)cc2)cc1` (centres undefined), the inhibition was 13.1% (active).

`CC(C)C(=O)Nc1cccc(NC(=S)NC(=O)C(c2ccccc2)c2ccccc2)c1`: the inhibition is 17.6% (active).

With `COc1cccc(/C=N/NC(=O)c2cccc([N+](=O)[O-])c2)c1OS(=O)(=O)c1ccc(C)cc1`, the inhibition was 13.8% (active).

On to `Cc1ccc(-n2c(COc3ccccc3)nnc2SCC(=O)Nc2ccc3c(c2)OCCO3)cc1`, for which the inhibition was 15.9% (active).

For `C=CCC[C@@H](Cc1ccc(F)cc1)C(=O)OC[C@H](Cc1c[nH]c2ccccc12)NC(=O)[C@@H](CC=C)CC(=O)N(CCO)Cc1ccccc1`, the inhibition was 16.9% (active).

As to `N/C(Cc1ccc([N+](=O)[O-])cc1)=N\OC(=O)COc1ccc2ccccc2c1`, the inhibition is 6.36% (inactive).

Regarding `C=CC(COCc1ccccc1)N(CC(=O)OC)S(=O)(=O)c1cc(Br)ccc1OC` (centres undefined), the inhibition is 10.1% (active).

Regarding `CC(C)(C)OC(=O)CNC(=O)c1[nH]cnc1C(=O)N[C@@H](Cc1ccccc1)C(=O)OCc1ccccc1`, the inhibition was 20.1% (active).

As to `CN(C)c1ccc(NC(=O)NC2CCCCN(Cc3ccc(Cl)cc3)C2=O)cc1` (centres undefined), the inhibition was 3.4% (inactive).

For the molecule `CCn1c(Cc2cccs2)nnc1SCC(=O)c1ccc(C)cc1`, the inhibition is 2.25% (inactive).

`CCOc1ccc(-n2c(SCC(=O)Nc3cc(C)c(NC(=O)c4ccccc4)cc3OC)nnc2-c2cccs2)cc1`: the inhibition is 14.6% (active).

Consider `COC(=O)c1c(C)[nH]c(C(=O)/C=C/c2ccc(Cl)cc2)c1C`, for which the inhibition is -5.64% (inactive).

In the case of `COc1ccc(C(N)c2csc(NC(=O)Nc3cccc(C(F)(F)F)c3)n2)cc1` (centres undefined), the inhibition was 6.58% (inactive).

Turning to `COc1ccc(C(=O)NN2C(=O)C3C(c4ccccc4)C=CC(c4ccccc4)C3C2=O)cc1` (centres undefined), the inhibition is 14% (active).

The values are drawn from PubChem BioAssay AID743257 (The Scripps Research Institute Molecular Screening Center, 2014).
